Assay results from different studies.
Lines come from different studies, so protocols differ.
Effect on: cell growth or viability

O=C(CCCCCCC(=O)Nc1ccccc1)NO — CC50 (LLC-MK2; MTS; 48 h): 5.94 µM
CCc1nc(-c2cnc3ccc(-c4ccccc4N)cc3c2)no1 — CC50 (RD; ATP luminescence; 72 h): 21 µM
O=c1[nH]cc(F)c(=O)[nH]1 — CC50 (Caco-2; crystal violet; 72 h): 390 µM
CCOC(=O)c1csc(NN=C(C)c2ccccc2)n1 — CC50 (LLC-MK2; MTT; 96 h; pH 7.2): 292 µM
Cc1cc2ccccc2n1CCNC(=O)c1ccc(N2CCOCC2)c(F)c1 — CC50 (C6 glioma): < 500 µM
CCC[C@H](NC(=O)[C@@H](NC(=O)[C@@H](NC(=O)CC12CC3CC(CC(C3)C1)C2)C(C)(C)C)C1CCCCC1)C(=O)C(=O)NC1CC1 — CC50 (RD; neutral red): < 2 µM
CCOC(=O)c1csc(NN=Cc2cccc(OC)c2)n1 — CC50 (LLC-MK2; MTT; 96 h; pH 7.2): 641 µM
CCN(CC)c1ccc(C(=O)NCCc2c(C)[nH]c3ccccc23)cc1 — CC50 (C6 glioma): < 500 µM
CN1CCc2c(c3ccccc3n2Cc2ccc(C(=O)NO)cc2)C1 — CC50 (LLC-MK2; MTS; 48 h): > 20 µM
CCOC(=O)CC1SC(=NN=C2CCCc3ccccc32)NC1=O (centres unmarked) — CC50 (LLC-MK2; MTT; 96 h; pH 7.2): 280 µM
CCOC(=O)c1cnc2ccc(-c3ccc(C(C)C)cc3)cc2c1 — CC50 (RD; ATP luminescence; 72 h): > 2.5 µM
CCC[C@H](NC(=O)[C@H](CC1CCCCC1)NC(=O)[C@@H](NC(=O)CC12CC3CC(CC(C3)C1)C2)C(C)(C)C)C(=O)C(=O)NC1CC1 — CC50 (RD; neutral red): < 2 µM
Cc1cn([C@H]2C[C@H](N=[N+]=[N-])[C@@H](CO)O2)c(=O)[nH]c1=O — CC50 (Caco-2; crystal violet; 72 h): 56.1 µM
CCOC(=O)CC1SC(=NN=Cc2cccc(O)c2)NC1=O (centres unmarked) — CC50 (LLC-MK2; MTT; 96 h; pH 7.2): 614 µM
